Measured values collected from several papers.
Compare with care: the assays were run in different laboratories. pEC50, pIC50: −log10 of the molar value. Converted amounts (≈) assume the structure as drawn.

C[C@H]1COCCN1c1nc(NCc2cccnc2C(F)(F)F)c2cccnc2n1 — MIC (Clostridioides difficile; microbial growth, broth dilution; 630): 64 µg/mL
CC[C@H](C)C[C@H](C)CCCCCCCCC(=O)N[C@H]1C[C@@H](O)[C@@H](NCCN)NC(=O)[C@@H]2[C@@H](O)CCN2C(=O)[C@H]([C@H](O)CCN)NC(=O)[C@H]([C@H](O)[C@@H](O)c2ccc(O)cc2)NC(=O)[C@@H]2C[C@@H](O)CN2C(=O)[C@H]([C@@H](C)O)NC1=O — MIC (Saccharomyces cerevisiae; microbial growth, broth dilution; S288C): 0.25 µg/mL
CC(C)OC(=O)[C@H](C)N[P@](=O)(CO[C@H](C)Cn1cnc2c(N)ncnc21)Oc1ccccc1 — inhibition (Hepatitis B virus; viral replication, inhibitor; HepG2.2.15; 1 µM, 6 days): ~65%
C[C@@H]1C[C@@H]([C@H](O)CC2CC(=O)NC(=O)C2)C(=O)[C@@H](C)C1 — MIC (Saccharomyces cerevisiae; microbial growth): 3 µM
O=C1Cc2ccccc2C(=O)N1O — pEC50 (Hepatitis B virus; viral replication, inhibitor, qPCR; HepDES19; 72 h): 5.38
Cc1ncc([N+](=O)[O-])n1CCO — MIC50 (Clostridioides difficile; microbial growth): 0.25 µg/mL (≈ 1.46 µM)
CC(C)(C)C(=O)OCOP(=O)(COCCn1cnc2c(N)ncnc21)OCOC(=O)C(C)(C)C — pIC50 (Hepatitis B virus; viral replication, qPCR; HepG2.2.15; 14 days): 6.06
CCN1CCN(C(=O)N[C@@H](C(=O)N[C@@H]2C(=O)N3C(C(=O)O)=C(CSc4nnnn4C)CS[C@H]23)c2ccc(O)cc2)C(=O)C1=O — MIC (Clostridioides difficile; microbial growth, broth dilution; 24 h): 100 µg/mL
[O-][N+]1=C(c2ccc(Cl)cc2)C2=NCCN2c2ccccc21 — MIC50 (Fusobacterium nucleatum; microbial growth): ≤ 0.06 µg/mL
C=C1[C@H](CO)[C@@H](O)C[C@@H]1n1cnc2c(=O)[nH]c(N)nc21 — pIC50 (Hepatitis B virus; viral replication, qPCR; HepG2.2.15; 14 days): 8.52
CN[C@H](CC(C)C)C(=O)N[C@H]1C(=O)N[C@@H](CC(N)=O)C(=O)N[C@H]2C(=O)N[C@H]3C(=O)N[C@H](C(=O)N[C@H](C(=O)O)c4cc(O)cc(O)c4-c4cc3ccc4O)[C@H](O)c3ccc(c(Cl)c3)Oc3cc2cc(c3O[C@@H]2O[C@H](CO)[C@@H](O)[C@H](O)[C@H]2O[C@H]2C[C@](C)(N)[C@H](O)[C@H](C)O2)Oc2ccc(cc2Cl)[C@H]1O — MIC (Clostridioides difficile; microbial growth, broth dilution; 24 h): 1 µg/mL
N#C[C@]1(CO)O[C@@H](n2cnc3c(=O)[nH]c(N)nc32)C[C@@H]1O — pIC50 (Hepatitis B virus; viral replication, qPCR; HepG2.2.15; 14 days): 9.30
O=C(NCc1ccc2c(c1)OCO2)c1ccc(Br)cc1F — MIC (Saccharomyces cerevisiae; microbial growth; BY4743; 72 h): > 200 µM
O=[N+]([O-])c1ccc(C2=[N+]([O-])c3ccccc3N3CCN=C23)cc1 — MIC90 (Clostridioides difficile; microbial growth): ≤ 0.06 µg/mL
CC(C)OC(=O)OCOP(=O)(CO[C@H](C)Cn1cnc2c(N)ncnc21)OCOC(=O)OC(C)C — pIC50 (Hepatitis B virus; viral replication, qPCR; HepG2.2.15; 14 days): 6.70
